From PMC5536102 (Biochemistry, 2017)
Residues, ends and D or L forms follow the SMILES beside them.

Key:
purified human αIIbβ3 = purified human αIIbβ3 (Homo sapiens, UniProt P05106+P08514); assay type: binding; settings: for average binding affinity constant (Kb), Kb = kon/koff: two-dimensional affinity calculated from kon and koff, Mn2+-activated αIIbβ3
How it was run: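 Peptides covalently coupled to amine-functionalized latex beads. Purified human αIIbβ3, Mn2+-activated, immobilized for 2 h at 4 °C on glutaraldehyde-activated, polyacrylamide-coated 5-μm silica pedestals. At room temperature, the laser-trapped bead oscillated at 10 Hz (0.8 μm peak-to-peak, 2000 pN/s) against the pedestal for set contact times T. Binding probability versus T was fitted kinetically; αIIbβ3 density ~3000 molecules/μm² gave kon; Kb = 1/Kd = kon/koff.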

αIIbβ3 = settings: based on a theoretical model; ref 49 (Dutta et al.); cited from earlier work
[1] = biological target: integrin αIIbβ3 headpiece (Homo sapiens) (UniProt P08514); settings: cited from earlier work

fibrinogen, sequence (P02671 36-866): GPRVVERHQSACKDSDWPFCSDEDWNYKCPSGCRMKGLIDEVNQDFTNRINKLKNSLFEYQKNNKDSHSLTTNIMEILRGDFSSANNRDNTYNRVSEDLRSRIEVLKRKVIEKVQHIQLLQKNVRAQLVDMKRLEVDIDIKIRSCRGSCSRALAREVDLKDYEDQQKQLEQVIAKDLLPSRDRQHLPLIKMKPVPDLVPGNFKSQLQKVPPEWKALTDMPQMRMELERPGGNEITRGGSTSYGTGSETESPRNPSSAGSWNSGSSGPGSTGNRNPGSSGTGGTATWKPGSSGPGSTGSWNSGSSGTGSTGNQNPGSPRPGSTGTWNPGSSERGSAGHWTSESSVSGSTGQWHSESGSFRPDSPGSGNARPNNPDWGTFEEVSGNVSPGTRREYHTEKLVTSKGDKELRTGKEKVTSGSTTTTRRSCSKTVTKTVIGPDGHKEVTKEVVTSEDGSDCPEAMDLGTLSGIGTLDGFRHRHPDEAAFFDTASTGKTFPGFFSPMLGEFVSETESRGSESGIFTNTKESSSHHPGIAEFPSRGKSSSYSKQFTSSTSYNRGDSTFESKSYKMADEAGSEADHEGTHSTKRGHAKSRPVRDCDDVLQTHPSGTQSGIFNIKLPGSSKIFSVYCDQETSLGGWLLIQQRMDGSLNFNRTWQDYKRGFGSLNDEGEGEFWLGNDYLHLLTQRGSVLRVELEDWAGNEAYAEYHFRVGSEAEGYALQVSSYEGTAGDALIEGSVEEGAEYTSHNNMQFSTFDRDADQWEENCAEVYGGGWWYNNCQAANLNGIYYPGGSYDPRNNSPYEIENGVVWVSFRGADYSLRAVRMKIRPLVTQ
fibrinogen, sequence (P02675 45-491, further chain): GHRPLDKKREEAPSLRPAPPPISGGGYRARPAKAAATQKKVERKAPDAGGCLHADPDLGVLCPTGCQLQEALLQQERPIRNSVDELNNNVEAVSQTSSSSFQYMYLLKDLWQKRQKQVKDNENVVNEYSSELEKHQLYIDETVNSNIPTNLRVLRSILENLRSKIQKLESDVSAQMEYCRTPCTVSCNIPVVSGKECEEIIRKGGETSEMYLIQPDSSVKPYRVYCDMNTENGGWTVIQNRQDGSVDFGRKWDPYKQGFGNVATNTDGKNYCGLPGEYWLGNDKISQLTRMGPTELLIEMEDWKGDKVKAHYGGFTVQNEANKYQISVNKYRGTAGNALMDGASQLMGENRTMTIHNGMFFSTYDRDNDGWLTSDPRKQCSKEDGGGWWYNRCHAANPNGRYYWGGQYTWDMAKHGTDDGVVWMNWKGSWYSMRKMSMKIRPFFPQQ
fibrinogen, sequence (P02679 27-453, further chain): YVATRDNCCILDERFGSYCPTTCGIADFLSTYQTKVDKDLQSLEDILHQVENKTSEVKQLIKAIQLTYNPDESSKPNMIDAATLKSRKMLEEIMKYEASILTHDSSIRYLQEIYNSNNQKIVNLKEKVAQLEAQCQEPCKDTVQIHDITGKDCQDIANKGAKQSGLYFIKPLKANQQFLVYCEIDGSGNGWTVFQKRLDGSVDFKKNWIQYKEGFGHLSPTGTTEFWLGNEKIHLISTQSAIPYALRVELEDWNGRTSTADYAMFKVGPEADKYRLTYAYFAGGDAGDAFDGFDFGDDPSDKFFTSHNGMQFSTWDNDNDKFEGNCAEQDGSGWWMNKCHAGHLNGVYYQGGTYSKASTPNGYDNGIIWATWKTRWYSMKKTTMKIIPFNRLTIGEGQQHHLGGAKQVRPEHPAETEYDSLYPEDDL

Compound: CC(C)C[C@H](NC(=O)[C@H](Cc1c[nH]cn1)NC(=O)[C@@H](N)Cc1c[nH]cn1)C(=O)NCC(=O)NCC(=O)N[C@@H](C)C(=O)N[C@@H](CCCCN)C(=O)N[C@@H](CCC(N)=O)C(=O)N[C@@H](C)C(=O)NCC(=O)N[C@@H](CC(=O)O)C(=O)N[C@H](C(=O)O)C(C)C [γC-12, His-His-Leu-Gly-Gly-Ala-Lys-Gln-Ala-Gly-Asp-Val] (H-HHLGGAKQAGDV-OH)
- koff (purified human αIIbβ3; pH 7.4, read-out: average unbinding rate constant koff): 2.05 ± 0.59 s⁻¹
- average binding affinity constant (Kb), Kb = kon/koff (purified human αIIbβ3): (1.22 ± 0.61) × 10^12 cm^2/mol

Compound: cyclo (S,S)-L-lysyl-L-tyrosyl-glycyl-L-cystinyl-L-homoarginyl-glycyl-L-aspartyl-L-trytopanyl-L-prolyl-L-cystine [cHarGD]
- dissociation energy (αIIbβ3): 7 to 9 kcal/mol

Compound: cyclo[Arg-Gly-Asp-D-Phe-Lys(Cys)] (head to tail) [cRGDFK]
- average binding affinity constant (Kb), Kb = kon/koff (purified human αIIbβ3): (1.96 ± 0.65) × 10^12 cm^2/mol

Compound: fibrinogen (from UniProt P02671)
- Kd [1]: 100 nM
